In all, about 2,500 compounds went through this assay and about 460 (18%) were called active. Only a sample is shown. Unmarked numbers belong to inactive results.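 How the source made its calls: active means mean activation above a cutoff of low control average plus 3 SD from the earlier screen (cut at about 12% in these data); inactive means the rest.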
assay: compound fluorescence interference without thin filaments, confirmation, artefact control for cardiac RTF calcium sensitizer project, biochemical (AID 504382); conditions: IANBD fluorescence interference counterscreen, buffer, EC20 Ca2+; at 7.2 µM; stronger effect = higher value; scaled: EC20 calcium 0, EC100 calcium 100
Outline: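 Technique: fluorescence, 480/540 nm / Medium: MOPS-based buffer with KCl, MgCl2, EGTA, NTA, DTT, pH 7.2 / Probe or stimulus: calcium at EC20 level, 0.472 mM final / Repeats: triplicate wells per compound / Times: 15 min compound exposure at 25 °C / Measure: compound fluorescence interference relative to control well signal range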

| SMILES | fluorescence artifact activation |
| --- | --- |
| CN(/N=C/c1ccc(-c2ccc([N+](=O)[O-])cc2)o1)c1ccccc1 | 9.54% |
| Cc1ccc(N2C(=O)c3cccc4c(N)ccc(c34)C2=O)c2cccnc12 | 0.51% |
| COc1ccccc1N1CCN(C(=O)c2ccc(Cn3c(=O)[nH]c4ccsc4c3=O)cc2)CC1 | 51.1% (active) |
| O=C(CSc1nc2ccccc2s1)c1cc2ccccc2o1 | 6.22% |
| Cc1cccc(N2C(=O)c3cccc4c(N)ccc(c34)C2=O)c1 | 0.02% |
| Oc1ccc2ccccc2c1C=NCc1cn2ccsc2n1 | -0.01% |
| COC(=O)C1=C(C)NC(=O)/C1=C\N(C)C | 5.29% |
| C/C(=N/NC(=O)CNC(=O)Cc1ccccc1)c1ccco1 | 0% |
| C=CCN1C(=O)c2ccccc2NC1c1cc(Br)cs1 (stereo not given) | 7.88% |
| O=C(CCCN1C(=O)c2ccccc2C1=O)Nc1ccc(S(=O)(=O)N2CCCCC2)cc1 | 0.02% |
| O=C(COc1ccc(Cl)cc1[N+](=O)[O-])N1CCCCCC1 | 0.34% |
| CC(C)CCNC(=O)c1ccc2c(SCC(=O)O)c3c(nc2c1)CCC3 | 12.9% (active) |
| CCOC(=O)CC1=NS(=O)(=O)c2ccccc2N1 | 2.81% |
| CCCCc1ccc(NC(=O)c2cnccn2)cc1 | 9.08% |
| CC1(C)CCN2CCC(C)(C)c3c(O)ccc1c32 | 11.3% |
| CC(C)(C)OC(=O)N1CC=C2C(C#N)=C(N)C(C#N)(C#N)C(c3cccs3)C2C1 (stereo not given) | -0.03% |
| CN1C(=O)NC(c2ccccc2[N+](=O)[O-])C2=C1CCCC2=O (stereo not given) | 0.1% |
| O=C1N/C(=C\c2ccc(N3CCOCC3)c(F)c2)C(=O)N1Cc1ccccc1 | 0.25% |
| Cc1cc(NC(=O)/C(C#N)=C/c2ccc(-c3ccc(SC(F)F)cc3)o2)n(-c2ccccc2)n1 | 291% (active) |
| C/C=C/c1ccc(OCCCNCC(C)O)c(OC)c1 (stereo not given) | 112% (active) |
| CCOC(=O)C1=C(C)N=c2s/c(=C\c3ccc(OCC(=O)O)cc3)c(=O)n2C1c1ccc(Cl)cc1 (stereo not given) | 0.05% |
| COc1cccc(CC(NC(C)=O)C(=O)NC2CCN(c3nc(C)cc(C)c3C#N)CC2)c1OC (stereo not given) | 6.12% |
| CCN1CC=C2C(C#N)=C(N)C(C#N)(C#N)[C@H](c3ccoc3)[C@H]2C1 | 0.03% |

| SMILES | fluorescence artifact activation |
| --- | --- |
| COc1ccc(C(=O)OC/C(O)=C(\C#N)c2nc3ccccc3[nH]2)cc1S(=O)(=O)N1CCOCC1 | 0.13% |
| O=c1ccc2cc3c4c(c2o1)CCCN4CCC3 | 9.87% |
| Cc1[nH]c(=S)c(C#N)c(C)c1CCC#N | 10.6% |
| CCCN(CCC)CC(O)Cn1cc(/C=C/C(=O)c2cccs2)c2ccccc21 (stereo not given) | 0.1% |
| Cc1ccc(C(=O)N/C(=C/c2ccc(-c3ccc([N+](=O)[O-])cc3)o2)C(=O)NCCCN(C)C)cc1 | 0.29% |
| CCOC(=O)CC(=O)CSc1nc(-c2ccc3c(c2)OCO3)cc(C(F)(F)F)c1C#N | 0.09% |
| Cc1ccc(S(=O)(=O)Nc2ccc3ncccc3c2[N+](=O)[O-])cc1 | 0.33% |
| COc1cc(/C=C2\N=C3CCCCCN3C2=O)ccc1O | -0.06% |
| CCCNC(=O)C12CCC(C)(C(=O)C1Br)C2(C)C (stereo not given) | 0.01% |
| c1ccc(CCC2=NCCn3cccc32)cc1 | 4.53% |
| O=C(N1CCOCC1)N1CCC(n2nnc3ccccc32)CC1 | 0.06% |
| CCOC(=O)CCc1c(C)nc(-n2[nH]c(C)c(CCO)c2=O)[nH]c1=O | 0.03% |
| CCC(C)n1ncn(-c2ccc(N3CCN(c4ccc(OCC5COC(Cn6cncn6)(c6ccc(Cl)cc6Cl)O5)cc4)CC3)cc2)c1=O (stereo not given) | 121% (active) |
| O=C(C1CCN(Cc2ccc(OCc3ccccc3)cc2)CC1)N1CCCC1 | 0.13% |
| Fc1ccc(-c2[nH]ncc2CN(CC2CCC2)CC2CCCO2)c(F)c1 (stereo not given) | 8.43% |
| COc1cc2c3nnc(-c4ccc(F)cc4)c-3cn(Cc3cccc(C)c3)c2cc1OC | 0.48% |
| O=C(NCC1CCCO1)c1c(O)nc2sccn2c1=O (stereo not given) | 1.06% |
| COc1ccc(NC(=O)NS(=O)(=O)c2ccc(C)cc2)cn1 | 0.39% |
| N#C/C(=C\c1ccc(N2CCOCC2)o1)c1nc2ccccc2[nH]1 | 14.2% (active) |
| Cc1onc(-c2ccccc2Cl)c1C(=O)N(Cc1ccc(N(C)C)cc1)C(C)C | 2.44% |
| CN(C)c1ccc(/C=C/C(=O)c2ccc3c(c2)OCO3)cc1 | 2.49% |
| Cc1ccc([C@@H]2C3COCC=C3C(C#N)=C(N)C2(C#N)C#N)o1 (stereo not given in full) | 0.32% |
